In ChEMBL document CHEMBL1128603, “Novel deltorphin heptapeptide analogs with potent delta agonist, delta antagonist, or mixed mu antagonist/delta agonist properties” (J Med Chem, 1995):
Starred links: 1 amine or outer side, 2 acyl side, 3 side chain; linkers in the order of their positions; H or OH if unused. Non-standard residues stand in square brackets, D forms with d. Residues, ends and D or L forms follow the SMILES beside them. X1 = CSCC[C@H](CN([C@@H](Cc1ccccc1)C(=O)[*:2])[*:1])N[*:3]; Tle = CC(C)(C)[C@H](N)C(=O)O; NBuGly = CCCCNCC(=O)O

What was measured:
Mus musculus = species: Mus musculus; test: In vitro inhibitory concentration against electrically induced contraction of mouse vas deferens (MVD); format: functional
In short: (§1)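 Electrically stimulated isolated tissue: longitudinal muscle strips of Hartley guinea pig ileum (250-300 g) for GPI, vas deferens of male ddY mouse (25-35 g) for MVD. IC50 read from log dose-response curves of contraction inhibition.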

Cavia porcellus = species: Cavia porcellus; test: In vitro inhibitory concentration against electrically induced contraction of guinea pig ileum (GPI); format: functional; in short: as §1
Mu-type opioid receptor = Mu-type opioid receptor (Rattus norvegicus, UniProt P33535); test: Inhibition of [3H]DAGO binding to rat brain Opioid receptor mu 1
Sequence of Mu-type opioid receptor (P33535 whole entry): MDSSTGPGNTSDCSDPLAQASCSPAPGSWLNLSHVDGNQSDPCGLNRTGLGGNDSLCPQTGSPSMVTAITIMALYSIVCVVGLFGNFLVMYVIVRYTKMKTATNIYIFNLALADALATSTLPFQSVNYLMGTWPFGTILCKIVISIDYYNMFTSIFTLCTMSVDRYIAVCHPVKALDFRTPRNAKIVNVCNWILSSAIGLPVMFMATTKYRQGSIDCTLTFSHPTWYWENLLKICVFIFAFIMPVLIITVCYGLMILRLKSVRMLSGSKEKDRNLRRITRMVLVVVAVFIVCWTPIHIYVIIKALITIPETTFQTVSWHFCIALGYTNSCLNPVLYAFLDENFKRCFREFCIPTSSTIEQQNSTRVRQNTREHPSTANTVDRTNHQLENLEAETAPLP
In short: (§2)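 Crude rat brain synaptosomal fraction (600 μg protein/mL) in 50 mM Tris-HCl pH 7.4 with BSA, bacitracin, bestatin and soybean trypsin inhibitor. Radioligand [3H]DAGO (μ) or [3H]DADLE (δ) at 2 nM. The δ assay also held 2.6 μM [Nα-MePhe3,D-Pro4]morphiceptin to block μ sites. Nonspecific binding with 1 μM unlabeled ligand. Incubated 60 min at 25 °C, filtered on PEI-soaked GF/B, counted by scintillation. Ki from IC50 by Cheng-Prusoff; mean of three.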

[1] = target: Delta-type opioid receptor (Rattus norvegicus, UniProt P33533); test: Inhibition of [3H]-DADLE binding to rat brain delta receptor; in short: as §2
Sequence of Delta-type opioid receptor (P33533 whole entry): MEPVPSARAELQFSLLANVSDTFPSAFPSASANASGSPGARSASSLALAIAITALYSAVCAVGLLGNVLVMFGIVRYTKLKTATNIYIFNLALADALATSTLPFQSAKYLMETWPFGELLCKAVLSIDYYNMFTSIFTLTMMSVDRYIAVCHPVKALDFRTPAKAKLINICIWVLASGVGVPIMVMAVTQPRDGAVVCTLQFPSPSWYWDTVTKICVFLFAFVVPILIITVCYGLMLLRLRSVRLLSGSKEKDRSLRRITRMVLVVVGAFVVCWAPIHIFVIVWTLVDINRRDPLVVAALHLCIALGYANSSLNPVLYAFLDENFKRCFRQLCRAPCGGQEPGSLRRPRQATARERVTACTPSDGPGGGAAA

[2] = target: Delta-type opioid receptor (Mus musculus) (UniProt P32300); test: Ratio of antagonistic activity against delta receptors in mouse vas deferens in presence and absence of delta agonist deltorphin; format: functional
Sequence of Delta-type opioid receptor (Mus musculus) (P32300 whole entry): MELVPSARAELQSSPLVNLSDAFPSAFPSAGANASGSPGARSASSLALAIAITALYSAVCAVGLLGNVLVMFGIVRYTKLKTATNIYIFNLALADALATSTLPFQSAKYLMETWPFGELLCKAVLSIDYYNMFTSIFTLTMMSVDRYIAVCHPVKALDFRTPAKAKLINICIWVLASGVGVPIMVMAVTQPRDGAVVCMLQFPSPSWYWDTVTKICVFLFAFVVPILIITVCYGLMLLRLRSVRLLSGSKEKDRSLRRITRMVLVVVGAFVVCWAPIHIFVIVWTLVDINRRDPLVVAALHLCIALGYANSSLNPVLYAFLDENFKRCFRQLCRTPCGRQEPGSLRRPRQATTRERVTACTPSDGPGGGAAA
In short: (§3)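 Agonist log dose-response curves were run with and without a fixed antagonist level. Ke was derived from the ratio of the IC50 values.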

[3] = target: Opioid receptors; mu & delta (Rattus norvegicus) (UniProt P33533+P33535); test: Relative binding affinity for mu and delta opioid receptors; format: protein assay
Sequence of Opioid receptors; mu & delta (Rattus norvegicus) (P33533 whole entry, looked up): as the sequence (P33533 whole entry) above
Sequence of Opioid receptors; mu & delta (Rattus norvegicus) (P33535 whole entry, looked up): as the sequence (P33535 whole entry) above

[4] = IC50 ratio measured as the IC50 values of GPI to that of MVD.; format: functional
[5] = target: Delta-type opioid receptor (Mus musculus) (UniProt P32300); test: Ratio of antagonistic activity against delta receptors in mouse vas deferens in presence and absence of delta agonist leu-enkephalin; format: functional; in short: as §3
[6] = target: Delta-type opioid receptor (Mus musculus) (UniProt P32300); test: Ratio of antagonistic activity against delta receptors in mouse vas deferens in presence and absence of delta agonist DADLE; format: functional; in short: as §3
[7] = target: Delta-type opioid receptor (Mus musculus) (UniProt P32300); test: Ratio of antagonistic activity against delta receptors in mouse vas deferens in presence and absence of delta agonist DL-II; format: functional; in short: as §3
[8] = target: Delta-type opioid receptor (Mus musculus) (UniProt P32300); test: Ratio of antagonistic activity against delta receptors in mouse vas deferens in presence and absence of delta agonist DPDPE; format: functional; in short: as §3
[9] = target: Mu-type opioid receptor (Cavia porcellus) (UniProt P97266); test: Ratio of antagonistic activity against mu receptors in guinea pig ileum in presence and absence of mu agonist DAGO; format: functional, tissue-based; in short: as §3
Sequence of Mu-type opioid receptor (Cavia porcellus) (P97266 whole entry): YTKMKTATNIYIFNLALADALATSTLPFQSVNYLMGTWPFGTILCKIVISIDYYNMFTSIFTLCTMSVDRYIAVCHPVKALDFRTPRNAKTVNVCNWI

[10] = target: Mu-type opioid receptor (Cavia porcellus) (UniProt P97266); test: Ratio of antagonistic activity against mu receptors in guinea pig ileum in presence and absence of mu agonist dermorphin; format: functional, tissue-based; in short: as §3

SMILES	IC50 (Mus musculus; Mus musculus) [nM]	IC50 (Cavia porcellus; Cavia porcellus, Ileum) [nM]	Ki (Mu-type opioid receptor) [nM]	Ki [1] [nM]	Ki ratio [3]	Ratio [4]	also measured
CC[C@H](C)N(CC(=O)N[C@@H](CC(=O)O)C(N)=O)C(=O)[C@H](CC(C)C)NC(=O)[C@H](Cc1c[nH]cn1)NC(=O)[C@H](Cc1ccccc1)NC(=O)[C@@H](CCSC)NC(=O)[C@@H](N)Cc1ccc(O)cc1 (stereo in doubt; 6b) [listing 1 of 2 here]	0.76	642	798	0.09	–	–	–
CSCC[C@H](NC(=O)[C@H](C)NC(=O)[C@H](Cc1c[nH]cn1)NC(=O)[C@H](Cc1ccccc1)NC(=O)[C@@H](CCSC)NC(=O)[C@@H](N)Cc1ccc(O)cc1)C(=O)N[C@@H](CC(=O)O)C(N)=O	406	216	133	1.71	78	0.5	Ke [2]: 632 nM; Ke [5]: 721 nM; Ke [6]: 598 nM
CSCC[C@@H](NC(=O)[C@@H](N)Cc1ccc(O)cc1)C(=O)N[C@@H](Cc1ccccc1)C(=O)N[C@@H](Cc1c[nH]cn1)C(=O)N[C@@H](CC(C)C)C(=O)N[C@H](C(=O)N[C@@H](CC(=O)O)C(N)=O)C(C)(C)C	1.28	325	271	0.46	589	254	–
CSCC[C@H](NC(=O)[C@@H](NC(=O)[C@H](Cc1c[nH]cn1)NC(=O)[C@H](Cc1ccccc1)NC(=O)[C@@H](CCSC)NC(=O)[C@@H](N)Cc1ccc(O)cc1)C(C)(C)C)C(=O)N[C@@H](CC(=O)O)C(N)=O	2430	1200	382	9.45	40	0.5	Ke [2]: 16.1 nM; Ke [5]: 18.4 nM; Ke [7]: 17.2 nM; Ke [8]: 311 nM; Ke [6]: 15.8 nM
CCCCN(CC(=O)N[C@@H](CC(=O)O)C(N)=O)C(=O)[C@H](CC(C)C)NC(=O)[C@H](Cc1c[nH]cn1)NC(=O)[C@H](Cc1ccccc1)NC(=O)[C@@H](CCSC)NC(=O)[C@@H](N)Cc1ccc(O)cc1	0.56	578	820	0.04	18200	1030	–
CCCCN(CC(=O)N[C@@H](CC(=O)O)C(N)=O)C(=O)[C@H](CC(C)C)NC(=O)[C@H](Cc1c[nH]cn1)NC(=O)[C@H](Cc1ccccc1)NC[C@@H](CCSC)NC(=O)[C@@H](N)Cc1ccc(O)cc1 (H-[X1](Tyr)HL[NBuGly]D-NH2)	26	422	–	–	76	16	–
CSCC[C@@H](NC(=O)[C@@H](N)Cc1ccc(O)cc1)C(=O)N[C@@H](Cc1ccccc1)C(=O)N[C@@H](Cc1c[nH]cn1)C(=O)N[C@@H](CC(C)C)C(=O)N(CC(=O)N[C@@H](CC(=O)O)C(N)=O)CC(C)C	2.36	3870	58	0.85	68	1640	Ke [9]: 138 nM; Ke [10]: 165 nM
CSCC[C@H](NC(=O)[C@H](CC(C)C)NC(=O)[C@H](Cc1cnc[nH]1)NC(=O)[C@H](Cc1ccccc1)NC(=O)[C@@H](CCSC)NC(=O)[C@@H](N)Cc1ccc(O)cc1)C(=O)N[C@@H](CC(=O)O)C(N)=O (H-Y[dM]FHLMD-NH2)	0.93	632	219	0.19	–	–	–
Oc1ccc2c3c1O[C@H]1c4[nH]c5ccccc5c4C[C@@]4(O)[C@@H](C2)N(CC2CC2)CC[C@]314	–	–	–	–	–	–	Ke [9]: 52.2 nM; Ke [2]: 0.65 nM; Ke [10]: 151 nM; Ke [5]: 0.94 nM; Ke [7]: 0.67 nM; Ke [8]: 0.65 nM; Ke [6]: 0.67 nM
CC[C@H](C)N(CC(=O)N[C@@H](CC(=O)O)C(N)=O)C(=O)[C@H](CC(C)C)NC(=O)[C@H](Cc1c[nH]cn1)NC(=O)[C@H](Cc1ccccc1)NC(=O)[C@@H](CCSC)NC(=O)[C@@H](N)Cc1ccc(O)cc1 (stereo in doubt; 6b) [listing 2 of 2 here]	–	–	–	–	9690	844	–
CCCCN(CC(=O)N[C@@H](CC(=O)O)C(N)=O)C(=O)[C@@H](NC(=O)[C@H](Cc1cnc[nH]1)NC(=O)[C@H](Cc1ccccc1)NC[C@@H](CCSC)NC(=O)[C@@H](N)Cc1ccc(O)cc1)C(C)(C)C (H-[X1](Tyr)H[Tle][NBuGly]D-NH2)	–	–	157	2.56	–	–	–
CCCCN(CC(=O)N[C@@H](CC(=O)O)C(N)=O)C(=O)[C@@H](NC(=O)[C@H](Cc1c[nH]cn1)NC(=O)[C@H](Cc1ccccc1)NC(=O)[C@@H](CCSC)NC(=O)[C@@H](N)Cc1ccc(O)cc1)C(C)(C)C	1910	1680	152	12.4	12	0.9	Ke [9]: 520 nM; Ke [10]: 554 nM
CCCCN(CC(=O)N[C@@H](CC(=O)O)C(N)=O)C(=O)[C@@H](NC(=O)[C@H](Cc1c[nH]cn1)NC(=O)[C@H](Cc1ccccc1)NC[C@@H](CCSC)NC(=O)[C@@H](N)Cc1ccc(O)cc1)C(C)(C)C (H-[X1](Tyr)H[Tle][NBuGly]D-NH2)	42	995	–	–	61	23	–
CCCCN(CC(=O)N[C@@H](CC(=O)O)C(N)=O)C(=O)[C@H](CC(C)C)NC(=O)[C@H](Cc1cnc[nH]1)NC(=O)[C@H](Cc1ccccc1)NC[C@@H](CCSC)NC(=O)[C@@H](N)Cc1ccc(O)cc1 (H-[X1](Tyr)HL[NBuGly]D-NH2)	–	–	143	1.89	–	–	–
CC[C@H](C)N(CC(=O)N[C@@H](CC(=O)O)C(N)=O)C(=O)[C@H](CC(C)C)NC(=O)[C@H](Cc1c[nH]cn1)NC(=O)[C@H](Cc1ccccc1)NC(=O)[C@@H](CCSC)NC(=O)[C@@H](N)Cc1ccc(O)cc1 (stereo in doubt; 6a) [listing 1 of 2 here]	–	–	–	–	8730	777	–
CC[C@H](C)N(CC(=O)N[C@@H](CC(=O)O)C(N)=O)C(=O)[C@H](CC(C)C)NC(=O)[C@H](Cc1c[nH]cn1)NC(=O)[C@H](Cc1ccccc1)NC(=O)[C@@H](CCSC)NC(=O)[C@@H](N)Cc1ccc(O)cc1 (stereo in doubt; 6a) [listing 2 of 2 here]	–	–	856	0.1	–	–	IC50 (Mus musculus): 0.88 nM; IC50 (Cavia porcellus): 684 nM
